From ChEMBL document CHEMBL3351935, “The synthesis, antimalarial activity and CoMFA analysis of novel aminoalkylated quercetin analogs” (Bioorg Med Chem Lett, 2015)
In brackets after ≈: the same amount, converted by molar mass.

Legend:
Plasmodium falciparum [1] = assay: Antimalarial activity against chloroquine-resistant/mefloquine-sensitive Plasmodium falciparum W2 by malaria SYBR green 1-based fluorescence (MSF) assay; type: functional, organism-based
Plasmodium falciparum [2] = assay: Antimalarial activity against chloroquine /mefloquine/pyrimethamine-resistant Plasmodium falciparum C235 by malaria SYBR green 1-based fluorescence (MSF) assay; type: functional, organism-based
Plasmodium falciparum [3] = assay: Antimalarial activity against chloroquine-sensitive/mefloquine-resistant Plasmodium falciparum D6 by malaria SYBR green 1-based fluorescence (MSF) assay; type: functional, organism-based
[4] = Aqueous solubility of the compound at 1 mM by UV spectroscopic assay; type: physicochemical; conditions: buffer
Method in brief: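 Modified UV-spectroscopic method on the free base. A 1 mM DMSO stock was diluted to 4, 8, 12, 16 and 20 μM (2% DMSO in water) to build calibration curves. Each compound was suspended in medium to saturation, centrifuged at 8000 rpm for 10 min and filtered. Absorbance was read at 280 nm, 25 °C, and concentration was taken from the calibration best-fit line.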

Plasmodium falciparum [5] = assay: Antigametocytocidal activity against Plasmodium falciparum NF54-pfs16-[…] late (4 to 6) gametocyte assessed as viability at 120 uM after 72 hrs by MitoTracker Red CM-H2XRos/micro-plate confocal imaging system; type: functional; conditions: NF54, 72 h
Plasmodium falciparum [6] = assay: Antigametocytocidal activity against Plasmodium falciparum NF54-pfs16-[…] early (1 to 3) gametocyte assessed as viability after 72 hrs by MitoTracker Red CM-H2XRos/micro-plate confocal imaging system; type: functional, organism-based; conditions: NF54, 72 h
Plasmodium falciparum [7] = assay: Antigametocytocidal activity against Plasmodium falciparum NF54-pfs16-[…] late (4 to 6) gametocyte assessed as viability at 40 uM after 72 hrs by MitoTracker Red CM-H2XRos/micro-plate confocal imaging system; type: functional; conditions: NF54, 72 h

| Structure (SMILES) | IC50 (Plasmodium falciparum [1]) | IC50 (Plasmodium falciparum [2]) | IC50 (Plasmodium falciparum [3]) | solubility at 1000 µM [4] | inhibition at 120 µM (Plasmodium falciparum [5]) | IC50 (Plasmodium falciparum [6]) | inhibition at 40 µM (Plasmodium falciparum [7]) |
| --- | --- | --- | --- | --- | --- | --- | --- |
| O=c1c(O)c(-c2ccc(O)c(O)c2)oc2c(CNCc3cccc(F)c3)c(O)cc(O)c12 | 690 nM | 620 nM | 510 nM | 123 µM (≈ 54 µg/mL) |  |  |  |
| O=c1c(O)c(-c2ccc(O)c(O)c2)oc2c(CNCc3ccc(Cl)cc3)c(O)cc(O)c12 | 590 nM | 430 nM | 370 nM | 110 µM (≈ 50.1 µg/mL) |  |  |  |
| O=c1c(O)c(-c2ccc(O)c(O)c2)oc2c(CNCC3CCCO3)c(O)cc(O)c12 (stereo unspecified) | > 2210 nM | > 2210 nM | > 2210 nM | 39 µM (≈ 16.2 µg/mL) |  |  |  |
| O=c1c(O)c(-c2ccc(O)c(O)c2)oc2c(CNCCc3ccccc3Cl)c(O)cc(O)c12 | 290 nM | 260 nM | 250 nM | 85 µM (≈ 39.9 µg/mL) |  |  |  |
| CCN(CC)CCCC(C)Nc1ccnc2cc(Cl)ccc12 (stereo unspecified) [CHLOROQUINE] |  |  |  |  | 100% |  |  |
| Oc1cc(O)c2c(c1)O[C@H](c1ccc(O)c(O)c1)[C@@H](O)C2 [CIANIDANOL] | 6000 nM | 5900 nM | 6700 nM |  |  |  |  |
| C[C@H]1[C@H](OC(=O)CCC(=O)O)O[C@@H]2O[C@@]3(C)CC[C@H]4[C@H](C)CC[C@@H]1[C@@]24OO3 [ARTESUNATE] |  |  |  |  |  | 3 nM |  |
| C[C@@H]1CC[C@H]2[C@@H](C)C(=O)O[C@@H]3O[C@@]4(C)CC[C@@H]1[C@]32OO4 [ARTEMISININ] | 7 nM | 13 nM | 9 nM |  |  |  |  |
| O=c1c(O)c(-c2ccc(O)c(O)c2)oc2c(CNCCc3ccccc3F)c(O)cc(O)c12 | 240 nM | 180 nM | 110 nM | 95 µM (≈ 43.1 µg/mL) |  |  |  |
| O=c1c(O)c(-c2ccc(O)c(O)c2)oc2c(CNCCc3ccccc3)c(O)cc(O)c12 | > 2120 nM | > 2120 nM | 2110 nM | 41 µM (≈ 17.9 µg/mL) |  |  |  |
| O=c1c(O)c(-c2ccc(O)c(O)c2)oc2c(CNCCc3cccc(Cl)c3)c(O)cc(O)c12 | 79 nM | 80 nM | 69 nM | 199 µM (≈ 93.5 µg/mL) |  | 6790 nM | 100% |
| CN1CCN(Cc2c(O)cc(O)c3c(=O)c(O)c(-c4ccc(O)c(O)c4)oc23)CC1 | 2400 nM | 5300 nM | 2900 nM | 131 µM (≈ 54.3 µg/mL) |  |  |  |
| O=c1c(O)c(-c2ccc(O)c(O)c2)oc2c(CNCCc3ccc(Cl)cc3)c(O)cc(O)c12 | 1900 nM | 1200 nM | 830 nM | 99 µM (≈ 46.5 µg/mL) |  |  |  |
